The source of these data is article PMC7932937 (Clinical Pharmacokinetics, 2020).

Read-outs that look alike come from different tables or passages of the source.

Data set [1] is described as follows: Population pharmacokinetic model. The format is in vivo, people living with HIV. Summed up: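 Adults with HIV on rosuvastatin 5–20 mg daily. Plasma came from a rich-sampling study and from sparse samples at cohort visits, 0.2–38.5 h post-dose, and was assayed by UHPLC-MS/MS. Models tested one or two compartments with first-order, zero-order or mixed absorption. Absorption parameters were fixed from the rich data. Between-subject variability was log-normal; residual error additive on the log scale. Covariate thresholds: ΔOFV 3.84 forward, 7.88 backward.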

The conditions of data set [2]: cited from earlier work.
For data set [3] the following is noted: literature values ref 12, 26, 27; cited from earlier work.
For data set [4], the system named is baseline non-HDL-cholesterol. The data set is described as follows: Covariate analysis on baseline non-HDL-cholesterol in the PK/PD model. In kind it is in vivo, people living with HIV. The settings on record: coadministration, final PK/PD model covariate. Summed up: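 Indirect-response model linked to the final population PK model (plasma rosuvastatin by UHPLC-MS/MS; daily doses 5–20 mg). Drug inhibits kin, with kout = kin/baseline. Covariates (ARV regimen, comedications, diabetes, weight, AST, ALT, age) were tested on baseline only, by stepwise forward inclusion and backward deletion. Continuous covariates were median-centred (linear or allometric), categorical ones coded 0/1. Cholesterol was measured enzymatically (cholesterol oxidase).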

The mark [5] stands for this setting: estimated from full PK profiles (rich sampling), without variability.
Where [6] appears, read: coadministered with cobicistat-boosted darunavir ref 20.
The mark [7] stands for this setting: coadministered with ritonavir-boosted atazanavir ref 19.
Where [8] appears, read: coadministered with ritonavir-boosted darunavir ref 9.
Setting [9] is: coadministered with ritonavir-boosted lopinavir ref 30.

Consider `CC(C)c1nc(N(C)S(C)(=O)=O)nc(-c2ccc(F)cc2)c1/C=C/[C@@H](O)C[C@@H](O)CC(=O)O` [rosuvastatin], for which, in data set [1] (coadministered boosted PIs, univariate analysis), the “Cl decrease with boosted PIs that the study was powered to rule out” value is listed as no more than 22%. The absorption rate constant in data set [1] (setting [5]) is 0.306 h⁻¹. In addition, the “duration of zero-order absorption” value in data set [1] (setting [5]) is given as 0.461 h. Moreover, the “increase in rosuvastatin Vc” value in data set [1] (in women, univariate testing, not significant in multivariate analysis) was “three-fold”. In addition, the “increase in rosuvastatin AUC0–24” value in data set [2] (setting [6]) was 93%; in data set [2] (setting [7]), 213%; in data set [2] (setting [8]), 48%; in data set [2] (setting [9]), 110%. The “increase in rosuvastatin Cmax” value in data set [2] (setting [6]) is given as 277%; in data set [2] (setting [7]), 600%; in data set [2] (setting [8]), 143%; in data set [2] (setting [9]), 370%. For the same compound, the volume of distributions in data set [3] is 1255 to 4870 L.

For the compound `Cc1cc(C#N)cc(C)c1Oc1nc(Nc2ccc(C#N)cc2)nc(N)c1Br` [etravirine], the “decrease in the baseline non-HDL-cholesterol value” in data set [4] was 14%.
